Screening data as filed in PubChem.
Pf Dd2 growth: P. falciparum Dd2 growth inhibitors, primary screen, SYBR Green fluorescence, single dose replicates; 72 h; active compounds read low; activity change, % at 10 µM; actives 2.3% (n = 94,000); in the data active means activity change below about -80%; inconclusive means no clear call, values can overlap the other calls
T cruzi growth-1: T. cruzi intracellular proliferation inhibitors, primary screen, cell-based, beta-gal Tulahuen parasites, NIH3T3 host, luminescence; actives 5.9% (n = 77,000); inhibition, % at 8.34 µM; T. cruzi beta-gal in NIH3T3, GalScreen luminescence, 90 h; AID 624255, 2012;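 active means mean inhibition above about 93%, with at least 55% of replicates each passing it, limit read from the data, passing the limit was not always enough; inconclusive means only one of those two conditions holds; inactive means neither condition holds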
GASC1 inh: inhibitors of GASC-1 (KDM4C) histone demethylase, primary screen, biochemical, single concentration HTS; inhibition, % at 12.5 µM; actives 0.15% (n = 96,000); GST-KDM4C 2-372, H3K9me3 peptide, LANCE TR-FRET; AID 720574, 2013;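 active means mean replicate inhibition above about 25%, with at least 55% of replicates also reaching it, limit read from the data, passing the limit was not always enough; inconclusive means only one of those two conditions met; inactive means neither condition met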
Target sequence (Q9H3R0 2-372 limits assumed): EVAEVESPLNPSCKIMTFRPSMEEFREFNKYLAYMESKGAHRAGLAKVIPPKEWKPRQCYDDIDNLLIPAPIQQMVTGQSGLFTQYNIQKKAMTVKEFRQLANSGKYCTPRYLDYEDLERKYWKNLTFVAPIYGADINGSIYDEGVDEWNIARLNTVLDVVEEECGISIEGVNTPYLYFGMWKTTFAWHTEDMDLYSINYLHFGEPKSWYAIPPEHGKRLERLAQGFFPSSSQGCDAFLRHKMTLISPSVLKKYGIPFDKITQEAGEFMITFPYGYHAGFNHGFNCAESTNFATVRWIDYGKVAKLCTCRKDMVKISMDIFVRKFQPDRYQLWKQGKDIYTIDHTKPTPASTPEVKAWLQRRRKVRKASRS
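Test system: N-terminal GST-fused human GASC-1 (KDM4C) fragment, residues 2-372; quantity: GASC-1 enzyme at 10 nM final in reaction; dosing: single dose; schedule: 30 min demethylation and 1 h detection at room temperature; signal: LANCE TR-FRET, excitation 340 nm, emissions 618 and 671 nm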
IDH1 mut inh: inhibitors of IDH1 R132H reductase, primary screen, biochemical, plate reader, single point; diaphorase/resazurin fluorescence, 60 min; actives 0.18% (n = 70,000); inhibition, % at 10 µM; in the data active means inhibition above about 34%; inconclusive means no clear call, values can overlap the other calls; inactive means below about 11%
T cruzi growth-2: T. cruzi intracellular proliferation inhibitors, confirmation, cell-based, NIH3T3 host, beta-gal parasite, luminescence, cherry-pick. shares compounds with T cruzi growth-1. T. cruzi beta-gal in NIH3T3, GalScreen luminescence, 90 h. inhibition, % at 8.35 µM. actives 72% (n = 5,600);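 active means mean replicate inhibition above about 95% and at least 55% of replicates individually reaching it, limit read from the data; inconclusive means only one of the two criteria is met; inactive means neither criterion is met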
T cruzi growth-3: inhibitors of intracellular T. cruzi replication, confirmation, NIH3T3 host cells, beta-gal parasites, cherry-pick, set 2; T. cruzi beta-gal in NIH3T3, GalScreen luminescence, 90 h; inhibition, % at 2.09 µM; actives 21% (n = 5,600); shares compounds with T cruzi growth-1;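 active means mean inhibition above about 95%, with at least 55% of replicates also reaching it, limit read from the data; inconclusive means meets just one of the two conditions; inactive means meets neither condition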
NIH3T3 tox: cytotoxicity in mouse NIH/3T3 fibroblasts, confirmation, cytotoxicity control for T. cruzi proliferation inhibitor project, cell-based, cherry-pick, single point | actives 14% (n = 5,600) | cytotoxicity (signal decrease), % at 8.35 µM | NIH/3T3 viability, CellTiter-Glo ATP luminescence, 90 h | shares compounds with T cruzi growth-1;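 active means mean signal decrease across replicates above about 35% based on untreated-well scatter, with enough replicates individually passing, limit read from the data; inconclusive means no rule stated though some were filed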
NIH3T3 tox 2: NIH/3T3 fibroblast cytotoxicity, confirmation, cytotoxicity control, cell-based, cherry-pick, single point, set 2; NIH/3T3 viability, CellTiter-Glo ATP luminescence, 90 h; shares compounds with T cruzi growth-1; inhibition, % at 24.9 µM; actives 56% (n = 5,600);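 active means mean loss of cell viability signal at or above a set limit, and enough replicates individually reaching it; inconclusive means meets only the mean limit or only the replicate share; inactive means meets neither condition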
Numbers stand for hits. Compounds with a hit are over-represented: about 5.8% of the library has one in this group of screens.

Results for COc1ccccc1NC(=O)N[C@@H]1CC[C@@H](CCNS(=O)(=O)c2ccc(C)cc2)O[C@H]1CO ?
Pf Dd2 growth: inactive; GASC1 inh: inactive

What do the screens show for `Cc1noc(C)c1NC(=O)N[C@@H]1CC[C@@H](CC(=O)Nc2ccccc2)O[C@H]1CO`?
GASC1 inh: inactive; IDH1 mut inh: inactive

How did C[C@@H]1CN([C@H](C)CO)C(=O)c2cc(NC(=O)Cc3ccccc3)ccc2O[C@@H](C)CCCCO[C@@H]1CN(C)Cc1ccc2c(c1)OCO2 do in these assays?
Pf Dd2 growth: inactive; T cruzi growth-1: 100; GASC1 inh: inactive; T cruzi growth-2: 105; T cruzi growth-3: inactive; NIH3T3 tox: inactive; NIH3T3 tox 2: 102

What do the screens show for `COc1ccccc1-c1ccc([C@@H]2[C@@H](C#N)N(C(=O)NC3CCCCC3)[C@@H]2CO)cc1`?
Pf Dd2 growth: inactive; T cruzi growth-1: inactive; GASC1 inh: inactive

How did O=C(c1cccnc1)N1CC[C@@H]2[C@@H](CO)Nc3ccc(C#Cc4cccnc4)cc3[C@@H]21 do in these assays?
Pf Dd2 growth: inactive; GASC1 inh: inactive

How did COc1ccccc1NC(=O)N[C@@H]1CC[C@H](CCn2cc(C3(O)CCCC3)nn2)O[C@@H]1CO do in these assays?
Pf Dd2 growth: inactive; T cruzi growth-1: 109; GASC1 inh: inactive; IDH1 mut inh: inactive; T cruzi growth-2: inactive; T cruzi growth-3: inactive; NIH3T3 tox: inactive; NIH3T3 tox 2: inactive

How did C[C@@H]1CCCCO[C@@H](CN(C)S(=O)(=O)c2ccc(Cl)cc2)[C@H](C)CN([C@H](C)CO)C(=O)c2cc(NC(=O)Nc3ccc4c(c3)OCO4)ccc2O1 do in these assays?
Pf Dd2 growth: inactive; T cruzi growth-1: 105.6; GASC1 inh: inactive; T cruzi growth-2: 106.4; T cruzi growth-3: 112.5; NIH3T3 tox: inactive; NIH3T3 tox 2: inactive

How did CCOC(=O)c1c(NC(=O)COc2cc(C)ccc2C)sc(C)c1C do in these assays?
IDH1 mut inh: inactive

What do the screens show for `CCCNC(=O)N(C)C[C@H]1Oc2ncc(-c3ccccc3F)cc2C(=O)N([C@H](C)CO)C[C@H]1C`?
Pf Dd2 growth: inactive; GASC1 inh: inactive; IDH1 mut inh: inactive

What do the screens show for `COC(=O)C[C@H]1CC[C@H]2[C@H](COc3ccc(NC(=O)Nc4ccc(Cl)cc4)cc3C(=O)N2C)O1`?
Pf Dd2 growth: inactive; T cruzi growth-1: 110.1; GASC1 inh: inactive; T cruzi growth-2: 103.1; T cruzi growth-3: 114.4; NIH3T3 tox: inactive; NIH3T3 tox 2: 33.5

What do the screens show for `C[C@@H]1CN([C@H](C)CO)C(=O)c2cc(NC(=O)Nc3ccc(C(F)(F)F)cc3)ccc2O[C@@H](C)CCCCO[C@@H]1CN(C)Cc1ccc2c(c1)OCO2`?
Pf Dd2 growth: inactive; T cruzi growth-1: inconclusive; GASC1 inh: inactive; T cruzi growth-2: inactive; T cruzi growth-3: 120; NIH3T3 tox: inconclusive; NIH3T3 tox 2: 102

Results for Cc1ccccc1-c1ccc([C@@H]2[C@H]3CN(C(=O)Nc4ccccc4)CCCCN3[C@H]2CO)cc1 ?
Pf Dd2 growth: inactive; T cruzi growth-1: 103.8; GASC1 inh: inactive; T cruzi growth-2: 104.0; T cruzi growth-3: inactive; NIH3T3 tox: inactive; NIH3T3 tox 2: 104.8
